The term IC50 denotes the concentration needed to halve the response being measured. For orientation: inhibition means the relative decrease from the control value, in per cent.

The target of data set [1] is T1, Steroid 17-alpha-hydroxylase/17,20 lyase (Homo sapiens, UniProt P05093).
T1 sequence (P05093 whole entry): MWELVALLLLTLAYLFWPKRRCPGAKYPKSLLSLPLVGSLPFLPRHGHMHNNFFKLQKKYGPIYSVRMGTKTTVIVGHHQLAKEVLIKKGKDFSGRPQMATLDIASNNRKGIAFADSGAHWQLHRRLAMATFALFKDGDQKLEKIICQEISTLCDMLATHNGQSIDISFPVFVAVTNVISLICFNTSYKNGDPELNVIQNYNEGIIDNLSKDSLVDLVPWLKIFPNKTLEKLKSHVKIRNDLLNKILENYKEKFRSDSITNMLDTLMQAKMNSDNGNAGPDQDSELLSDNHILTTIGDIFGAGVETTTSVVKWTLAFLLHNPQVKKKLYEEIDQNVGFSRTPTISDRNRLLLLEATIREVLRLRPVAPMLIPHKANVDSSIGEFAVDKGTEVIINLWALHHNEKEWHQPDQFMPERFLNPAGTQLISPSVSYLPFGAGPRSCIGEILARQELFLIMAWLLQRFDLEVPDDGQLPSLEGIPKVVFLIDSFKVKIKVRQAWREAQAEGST
Briefly: Evaluated for the inhibitory activity towards Cytochrome P450 17 human enzyme using testicular microsome at 25 uM of substrate (progesterone). Also noted: species or system Testis.

For data set [2], the target named is T2, P450 scc (cholesterol side-chain cleavage enzyme, mitochondrial) (Bos taurus, UniProt P00189).
T2 sequence (P00189 whole entry): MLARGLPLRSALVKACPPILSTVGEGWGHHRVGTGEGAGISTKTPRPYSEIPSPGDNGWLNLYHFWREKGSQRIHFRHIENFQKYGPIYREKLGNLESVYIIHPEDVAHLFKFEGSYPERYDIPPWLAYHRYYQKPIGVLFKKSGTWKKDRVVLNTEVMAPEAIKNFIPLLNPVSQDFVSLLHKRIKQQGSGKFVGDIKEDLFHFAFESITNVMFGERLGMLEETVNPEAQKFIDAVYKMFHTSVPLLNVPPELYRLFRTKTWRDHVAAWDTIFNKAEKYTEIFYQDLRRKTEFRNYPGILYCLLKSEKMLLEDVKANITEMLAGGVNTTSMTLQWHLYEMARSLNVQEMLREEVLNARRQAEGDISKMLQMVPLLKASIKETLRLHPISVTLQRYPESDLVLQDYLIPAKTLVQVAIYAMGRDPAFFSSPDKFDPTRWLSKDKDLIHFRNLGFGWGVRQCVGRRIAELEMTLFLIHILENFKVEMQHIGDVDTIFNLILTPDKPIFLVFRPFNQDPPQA
Description: Inhibition of P450 scc at 25 uM. The conditions noted are these: cattle. A digest of the protocol:
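Bovine adrenal P450 scc preparation; inhibitor tested at 25 µM.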

Data set [3] addresses T3, Steroid 17-alpha-hydroxylase/17,20 lyase (Rattus norvegicus, UniProt P11715).
T3 sequence (P11715 whole entry): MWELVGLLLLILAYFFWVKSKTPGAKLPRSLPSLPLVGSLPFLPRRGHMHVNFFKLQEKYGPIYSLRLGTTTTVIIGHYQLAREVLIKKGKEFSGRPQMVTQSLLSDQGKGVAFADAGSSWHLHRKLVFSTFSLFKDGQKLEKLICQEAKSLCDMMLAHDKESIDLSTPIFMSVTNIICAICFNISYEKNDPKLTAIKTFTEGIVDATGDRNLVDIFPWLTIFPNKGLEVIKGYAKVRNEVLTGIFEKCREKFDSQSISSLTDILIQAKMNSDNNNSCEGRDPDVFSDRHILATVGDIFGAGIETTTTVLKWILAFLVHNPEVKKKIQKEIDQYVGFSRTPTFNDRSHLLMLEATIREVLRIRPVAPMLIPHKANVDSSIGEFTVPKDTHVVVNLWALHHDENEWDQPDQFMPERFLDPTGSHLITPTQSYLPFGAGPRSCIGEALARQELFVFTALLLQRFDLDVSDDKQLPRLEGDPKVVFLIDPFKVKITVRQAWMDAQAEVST
Briefly: Evaluated for the inhibitory activity towards Cytochrome P450 17 rat enzyme using testicular microsome at 25 uM of substrate (progesterone). Also noted: species or system Testis. A digest of the protocol:
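Testicular microsomes (human for human enzyme, rat for rat enzyme) incubated with progesterone substrate at 25 µM; product measured by RP-HPLC with UV detection. IC50 = concentration giving 50% inhibition, mean of at least two experiments.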

For data set [4], the target named is T4, 3-oxo-5-alpha-steroid 4-dehydrogenase 1 (Homo sapiens, UniProt P18405).
T4 sequence (P18405 whole entry): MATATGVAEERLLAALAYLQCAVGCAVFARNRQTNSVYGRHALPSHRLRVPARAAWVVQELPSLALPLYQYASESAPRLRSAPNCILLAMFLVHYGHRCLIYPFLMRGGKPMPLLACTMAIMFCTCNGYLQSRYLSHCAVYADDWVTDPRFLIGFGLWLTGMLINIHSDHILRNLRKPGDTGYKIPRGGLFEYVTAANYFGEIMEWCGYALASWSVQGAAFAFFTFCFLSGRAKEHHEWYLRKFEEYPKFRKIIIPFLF
Briefly: Evaluated for the inhibitory activity against human steroid 5-alpha-reductase type I in human DU-145 cell assay at 5 nM of androstenedione. In kind it is cell-based. A digest of the protocol:
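Whole human DU-145 cells as source of type 1 enzyme, incubated with radiolabeled androstenedione at 5 nM; HPLC separation of product. IC50 = inhibitor concentration giving 50% inhibition; mean of at least two experiments.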

Data set [5] deals with T5, 3-oxo-5-alpha-steroid 4-dehydrogenase 2 (Homo sapiens, UniProt P31213).
T5 sequence (P31213 whole entry): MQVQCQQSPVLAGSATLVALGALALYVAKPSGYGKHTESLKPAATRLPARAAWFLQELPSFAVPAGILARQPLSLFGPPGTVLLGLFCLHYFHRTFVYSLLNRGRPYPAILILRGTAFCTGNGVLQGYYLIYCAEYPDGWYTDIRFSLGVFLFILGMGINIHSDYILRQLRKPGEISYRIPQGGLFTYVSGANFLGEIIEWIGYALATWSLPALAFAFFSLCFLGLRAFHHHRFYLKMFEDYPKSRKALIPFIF
Description: Inhibition of steroid 5-alpha-reductase type 2 from human BPH tissue at 210 nM testosterone; No inhibition. A digest of the protocol: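 Enzyme from prostate homogenate of BPH patients, assayed at pH 5.5 with radiolabeled testosterone at 210 nM; product separated by HPLC. IC50 taken as inhibitor concentration giving 50% inhibition; mean of at least two experiments.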

Consider `CC12CCC(O)CC1=CCC1C2CCC2(C)C(C/C=N/O)CCC12` (configuration not stated), for which the IC50 in data set [1] was determined as 270 nM; in data set [3], 2760 nM. In data set [2], this compound returned an inhibition at 25 µM of 74%.
Consider `C/C(=N/O)C1=CC=C2C3CCC4=CC(=O)CCC4(C)C3CCC12C` (configuration not stated), for which the IC50 in data set [4] was greater than 10000 nM; in data set [5], “Not Active”; in data set [1], 200 nM; in data set [3], greater than 125000 nM.

The values above are taken from ChEMBL document CHEMBL1133510, “Synthesis and evaluation of novel steroidal oxime inhibitors of P450 17 (17 alpha-hydroxylase/C17-20-lyase) and 5 alpha-reductase types 1 and 2” (J Med Chem, 2000).
